A short description of experiment [1]: hit retest on RPL19A-GFP reporter strain – cell-based, S. cerevisiae, flow cytometry, cherry picks, mother/daughter gates, confirmation (AID 2270;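 active means GFP response below 50% of the DMSO control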). As to conditions: 3 h, at 10 µM, stronger effect = lower value, 100 = same GFP as DMSO wells. A general note: A flow cytometer gives signals particle by particle.
The nature of experiment [2]: yeast TOR pathway reporter LAP4-GFP change – cell-based, cherry picks, flow cytometry, mother/daughter gates, confirmation (AID 2271;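 active means GFP response above 150% of the DMSO control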;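 further: ratio of sample to DMSO plate mean so 100% equals DMSO level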). The note with it: S. cerevisiae LAP4-GFP strain, 3 h, at 10 µM, stronger effect = higher value, 100 means same as DMSO control. An outline of the steps: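 Material: Alexa Fluor 633-labelled Saccharomyces cerevisiae GFP-fusion strain, single-plex | Amount: Yeast cells seeded at OD600 of 0.2 | Buffer or medium: SC growth medium | Schedule: 3 h exposure, 30 °C | Measured by: HT flow cytometry, GFP fluorescence channel | Evaluation: % GFP response vs DMSO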

Experiment [3] in a line: TOR pathway reporter MEP2-GFP, retest of hits – S. cerevisiae, flow cytometry GFP, cherry picks, confirmation (AID 2272;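 active means GFP response above 150% of the DMSO control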;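 further: ratio of well signal to plate DMSO mean so 100% equals DMSO level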). As to conditions: S. cerevisiae MEP2-GFP strain, 3 h, at 10 µM, stronger effect = higher value.
The nature of experiment [4]: yeast AGP1-GFP fluorescence change, single-dose – cell-based, flow cytometry, S. cerevisiae, cherry picks, confirmation (AID 2273).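 Further: median GFP channel fluorescence over the whole cell population gate.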 As to conditions: S. cerevisiae AGP1-GFP strain, 3 h, at 10 µM.
Experiment [5] is described as follows: TOR pathway CIT2 reporter hit retest – S. cerevisiae, GFP fusion, cherry picks, mother/daughter gates, confirmation (AID 2274). As to conditions: S. cerevisiae CIT2-GFP strain, flow cytometry, 3 h, at 10 µM, stronger effect = higher value.
Setting [6] is: measured here: daughter cell gate.
Setting [7] is: measured here: mother cell gate.
Where [8] appears, read: measured here: daughter cell gate response.
The mark [9] stands for this setting: measured here: mother cell gate response.

Activity calls are given as the source filed them.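 How the source made its calls, unless noted: active means GFP response above 150% of the DMSO level; inconclusive means fewer than 70 events counted for a yeast strain; inactive means the rest.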

For the molecule `Cc1nn2c(N3CCN(C(=O)c4ccco4)CC3)cc(C(C)(C)C)nc2c1-c1ccccc1`, the GFP response vs DMSO in experiment [1] was 98.2% (inactive); in experiment [1] (setting [6]), 97.6%; in experiment [1] (setting [7]), 98.9%; in experiment [3], 100% (inactive). Further, the GFP response relative to DMSO in experiment [2] is 92.8% (inactive); in experiment [2] (setting [8]) it was 94.4%; in experiment [2] (setting [9]), 92.9%. The GFP response, % of DMSO is 97.6% (inactive) in experiment [4], 95.5% (inactive) in experiment [5], 97.2% in experiment [5] (setting [6]) and 95% in experiment [5] (setting [7]).

For `CCCc1[nH]nc2c1C(c1cccnc1)C(C#N)=C(N)O2` (stereo not drawn), the GFP response vs DMSO in experiment [1] is 98.6% (inactive); in experiment [1] (setting [6]), 97.9%; in experiment [1] (setting [7]), 99.2%; in experiment [3] it was 96.2% (inactive). Further, the GFP response relative to DMSO is 99.2% (inactive) in experiment [2], 97.6% in experiment [2] (setting [8]) and 98.3% in experiment [2] (setting [9]). In addition, the GFP response, % of DMSO is 103% (inactive) in experiment [4], 101% (inactive) in experiment [5], 99.1% in experiment [5] (setting [6]) and 99.7% in experiment [5] (setting [7]).

Take `COC(=O)Cn1nc(-c2ccccc2)c2ccccc21`: the GFP response vs DMSO in experiment [1] is 92% (inactive); in experiment [1] (setting [6]), 88.5%; in experiment [1] (setting [7]), 92.9%; in experiment [3] it was 109% (inactive). The GFP response relative to DMSO was 106% (inactive) in experiment [2], 101% in experiment [2] (setting [8]) and 106% in experiment [2] (setting [9]). For the same molecule, the GFP response, % of DMSO was 97.3% (inactive) in experiment [4], 102% (inactive) in experiment [5], 101% in experiment [5] (setting [6]) and 98.1% in experiment [5] (setting [7]).

Turning to `CCOc1cc(N2CCOCC2)c(OCC)cc1NC(=O)C(NC(=O)c1ccco1)C(C)C` (stereo not drawn), the GFP response vs DMSO is 102% (inactive) in experiment [1], 101% in experiment [1] (setting [6]), 102% in experiment [1] (setting [7]) and 107% (inactive) in experiment [3]. The GFP response relative to DMSO in experiment [2] was 91.4% (inactive); in experiment [2] (setting [8]), 95.6%; in experiment [2] (setting [9]) it was 93.1%. Further, the GFP response, % of DMSO in experiment [4] is 99.6% (inactive); in experiment [5], 108% (inactive); in experiment [5] (setting [6]), 108%; in experiment [5] (setting [7]), 108%.

On to `Cc1cccn2c(=O)c(/C=C(\C#N)C(=O)NCc3ccccc3)c(N3CCC(C(N)=O)CC3)nc12`, for which the GFP response vs DMSO in experiment [1] was 98.7% (inactive); in experiment [1] (setting [6]) it was 99%; in experiment [1] (setting [7]), 97.5%; in experiment [3], 101% (inactive). In addition, the GFP response relative to DMSO in experiment [2] is 101% (inactive); in experiment [2] (setting [8]) it was 102%; in experiment [2] (setting [9]), 101%. The GFP response, % of DMSO was 104% (inactive) in experiment [4], 101% (inactive) in experiment [5], 103% in experiment [5] (setting [6]) and 103% in experiment [5] (setting [7]).

`Cc1nnc(OCc2nc3ccccc3n2C)c2ccccc12`: the GFP response vs DMSO was 101% (inactive) in experiment [1], 102% in experiment [1] (setting [6]), 101% in experiment [1] (setting [7]) and 99.5% (inactive) in experiment [3]. Besides, the GFP response relative to DMSO in experiment [2] was 98.8% (inactive); in experiment [2] (setting [8]) it was 93.6%; in experiment [2] (setting [9]), 100%. The GFP response, % of DMSO is 94.3% (inactive) in experiment [4], 96.4% (inactive) in experiment [5], 96.4% in experiment [5] (setting [6]) and 95.6% in experiment [5] (setting [7]).

As for `N#Cc1nccnc1S(=O)(=O)c1cccs1`, the GFP response vs DMSO in experiment [1] was 96.2% (inactive); in experiment [1] (setting [6]), 99.5%; in experiment [1] (setting [7]), 94.6%; in experiment [3], 106% (inactive). The values for the GFP response relative to DMSO in experiment [2], in experiment [2] (setting [8]) and in experiment [2] (setting [9]) were 166% (active), 149% and 162%, respectively. Also, the GFP response, % of DMSO in experiment [4] is 96.1% (inactive); in experiment [5], 103% (inactive); in experiment [5] (setting [6]), 103%; in experiment [5] (setting [7]), 98.2%.

With `Cc1ccc(-c2ccc(CCC(=O)O)o2)cc1`, the GFP response vs DMSO in experiment [1] is 102% (inactive); in experiment [1] (setting [6]), 95.9%; in experiment [1] (setting [7]), 101%; in experiment [3], 95.7% (inactive). Also, the results for the GFP response relative to DMSO in experiment [2], in experiment [2] (setting [8]) and in experiment [2] (setting [9]) were 147% (inactive), 139% and 150%, respectively. In addition, the GFP response, % of DMSO was 94.8% (inactive) in experiment [4], 90% (inactive) in experiment [5], 85% in experiment [5] (setting [6]) and 90.2% in experiment [5] (setting [7]).

These data come from PubChem BioAssay.
